The structures appear in SMILES notation.

By IC50 is commonly meant the midpoint of a concentration-inhibition curve. A high value points to weaker potency. One may read the EC50 as the concentration at which the effect is half-maximal. As usually defined, the CC50 is the concentration that lowers cell viability or growth by half.

A short description of series [1]: Inhibition of MERS-CoV 3CLpro using FAM-SAVLQ as substrate preincubated with enzyme for 1 hr followed by susbtrate addition and measured after 1 hr by FRET assay. Also on record: species or system Middle East respiratory syndrome-related coronavirus.
In series [2] the target is Replicase polyprotein 1ab (Severe acute respiratory syndrome coronavirus 2, UniProt P0DTD1). The experiment in a line: Inhibition of N-terminal His6-tagged full length SARS-CoV-2 3CLpro using FAM-SAVLQ as substrate preincubated with enzyme for 1 hr followed by susbtrate addition and measured after 1 hr by FRET assay.
The next series has as its system SARS-CoV-2. Put plainly: Antiviral activity against SARS-CoV-2 Wuhan-HU-1 infected in HEK293T cells assessed as inhibition of viral replication incubated for 30 hrs by luciferase reporter gene assay. Format: functional, organism-based. Conditions: Severe acute respiratory syndrome coronavirus 2, Wuhan-HU-1, HEK-293T. Put shortly:
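This is a non-infectious Wuhan-Hu-1 replicon system, not infectious virus. Replicon RNA was electroporated into 293T cells, which were then incubated for 30 h with compound at 2, 0.5, 0.1 and 0.02 µM or with 0.1% DMSO. Read-out was luciferase activity. Values are mean ± SD.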
For orientation: A reporter such as luciferase makes a cellular process visible.

A short description of series [3]: Cytotoxicity against human HEK293T cells assessed as reduction in cell viability incubated for 72 hrs by CytoTox 96 nonradioactive assay. Format: toxicity, cell-based, HEK-293T.
A short description of series [4]: Safety index, ratio of CC50 for cytotoxicity against human HEK293T cells to EC50 for antiviral activity against SARS-CoV-2 Wuhan-HU-1 infected in HEK293T cells. Format: toxicity, cell-based. Conditions: read-out: Ratio CC50/EC50. Put shortly:
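In vitro safety index was calculated as the 293T CC50 divided by the SARS-CoV-2 replicon EC50.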

Turning to `CC(C)C[C@H](NC(=O)OCC(C)(O)c1cccc(Cl)c1)C(=O)N[C@H](C=O)C[C@@H]1CCNC1=O` (mixture of isomers), the results for the IC50 in series [1] and in series [2] were 120 nM and 290 nM, respectively. The EC50 with SARS-CoV-2 turned out to be 25 nM. In series [3], the CC50 at 72 h was over 50000 nM.
`CC(C)C[C@H](NC(=O)OCC(C)(C)Sc1cccc(F)c1)C(=O)N[C@@H](C[C@@H]1CCNC1=O)C(O)S(=O)(=O)O` (stereo not given in full) came in with an IC50 in series [2] of 130 nM. In addition, in the series with SARS-CoV-2, the half-maximal effective concentration (EC50) came to 10 nM. Moreover, the selectivity ratio in series [4] is 3330. In addition, in series [3], the half-maximal cytotoxic concentration (CC50) at 72 h was over 50000 nM.
As to `CC(C)C[C@H](NC(=O)OCC(C)(C)[S+]([O-])c1ccccc1)C(=O)N[C@@H](C[C@@H]1CCNC1=O)C(O)S(=O)(=O)O` (mixture of isomers), the values for the IC50 in series [1] and in series [2] were 250 nM and 350 nM, respectively. For the same molecule, the CC50 at 72 h in series [3] was over 50000 nM.
For `CC(C)C[C@H](NC(=O)OCC(C)(C)Oc1cccc(F)c1)C(=O)N[C@@H](C[C@@H]1CCNC1=O)C(O)S(=O)(=O)O` (stereo not given in full), in that order: 40 nM, 120 nM and over 50000 nM.
`CC(C)C[C@H](NC(=O)OCc1ccccc1)C(=O)N[C@H](C=O)C[C@@H]1CCNC1=O`: the IC50 in series [1] was determined as 280 nM. Moreover, the EC50 in the series on SARS-CoV-2 is 31 nM. In addition, in series [3], the cytotoxic concentration (CC50) at 72 h is […].
Consider `CC(C)C[C@H](NC(=O)OCC(C)(C)S(=O)(=O)c1ccccc1)C(=O)N[C@H](C=O)C[C@@H]1CCNC1=O`, for which the IC50 in series [1] came to 260 nM; in series [2], 190 nM. In addition, in series [3], the CC50 at 72 h is over 50000 nM.
The like results for `CC(C)C[C@H](NC(=O)OCCSc1ccccc1)C(=O)N[C@@H](C[C@@H]1CCNC1=O)C(O)S(=O)(=O)O` (stereo not given in full) were, in that order, 140 nM, 310 nM and over 50000 nM.
The like results for `CC(C)C[C@H](NC(=O)OCC(C)(C)Oc1cccc(F)c1)C(=O)N[C@H](C=O)C[C@@H]1CCNC1=O` were, in that order, 50 nM, 200 nM and over 50000 nM.
For the molecule `CC(C)C[C@H](NC(=O)OCC(C)(C)Sc1cccc(Cl)c1)C(=O)N[C@@H](C[C@@H]1CCNC1=O)C(O)S(=O)(=O)O` (stereo not given in full), the IC50 in series [1] worked out at 100 nM; in series [2] it was 170 nM. Moreover, the EC50 in the series on SARS-CoV-2 turned out to be 11 nM. Further, the selectivity ratio in series [4] was 3330. The CC50 at 72 h in series [3] is over 50000 nM.
In the case of `CC(C)C[C@H](NC(=O)OCC(C)(C)Oc1ccc(F)cc1)C(=O)N[C@@H](C[C@@H]1CCNC1=O)C(O)S(=O)(=O)O` (stereo not given in full), the concentration for half-maximal inhibition (IC50) was 40 nM in series [1] and 230 nM in series [2]. Besides, the CC50 at 72 h in series [3] was over 50000 nM.
For `CC(C)C[C@H](NC(=O)OCC(C)(C)Oc1ccc(Cl)cc1)C(=O)N[C@H](C=O)C[C@@H]1CCNC1=O`, in that order: 20 nM, 460 nM and over 50000 nM.
For `CC(C)C[C@H](NC(=O)OCC(C)(C)Oc1ccccc1)C(=O)N[C@H](C=O)C[C@@H]1CCNC1=O`, in that order: 40 nM, 310 nM and over 50000 nM.
As for `CC(C)C[C@H](NC(=O)OCC(C)(C)Sc1ccc(F)cc1)C(=O)N[C@@H](C[C@@H]1CCNC1=O)C(O)S(=O)(=O)O` (stereo not given in full), the IC50 in series [1] worked out at 150 nM; in series [2], 270 nM. Besides, the CC50 at 72 h in series [3] is over 50000 nM.
For `CC(C)C[C@H](NC(=O)OCC(C)(C)Oc1ccccc1)C(=O)N[C@@H](C[C@@H]1CCNC1=O)C(O)S(=O)(=O)O` (stereo not given in full), in that order: 20 nM, 240 nM and over 50000 nM.
In the case of `CC(C)C[C@H](NC(=O)OCC(C)(C)Sc1cccc(F)c1)C(=O)N[C@H](C=O)C[C@@H]1CCNC1=O`, the half-inhibitory concentration (IC50) in series [1] came to 100 nM; in series [2] it was 140 nM. The EC50 in the series on SARS-CoV-2 was 9 nM. In addition, in series [4], the selectivity ratio is 3330. Also, the 50% cytotoxic concentration (CC50) at 72 h in series [3] is over 50000 nM.
For the molecule `CC(C)C[C@H](NC(=O)OCC(C)(C)Sc1nc2ccccc2[nH]1)C(=O)N[C@H](C=O)C[C@@H]1CCNC1=O`, the results for the IC50 in series [1] and in series [2] were 120 nM and 300 nM, respectively. Besides, the CC50 at 72 h in series [3] is over 50000 nM.
Take `CC(C)C[C@H](NC(=O)OCC(C)(O)c1cccc(Cl)c1)C(=O)N[C@@H](C[C@@H]1CCNC1=O)C(O)S(=O)(=O)O` (mixture of isomers): the results for the IC50 in series [1] and in series [2] were 100 nM and 320 nM, respectively. For the same molecule, the EC50 in the series with SARS-CoV-2 came to 25 nM. Also, the 50% cytotoxic concentration (CC50) at 72 h in series [3] was over 50000 nM.
Turning to `CC(C)C[C@H](NC(=O)OCC(C)(C)Oc1cccc(Cl)c1)C(=O)N[C@@H](C[C@@H]1CCNC1=O)C(O)S(=O)(=O)O` (stereo not given in full), the values for the IC50 in series [1] and in series [2] were 20 nM and 210 nM, respectively. Also, in the series on SARS-CoV-2, the EC50 worked out at 14 nM. Besides, the selectivity ratio in series [4] amounted to 3330. For the same molecule, the CC50 at 72 h in series [3] was over 50000 nM.
Regarding `CC(C)C[C@H](NC(=O)OCC(C)(C)S(=O)(=O)c1ccccc1)C(=O)N[C@@H](C[C@@H]1CCNC1=O)C(O)S(=O)(=O)O` (stereo not given in full), the IC50 in series [1] was determined as 280 nM; in series [2], 200 nM. Also, the CC50 at 72 h in series [3] was over 50000 nM.
With `[2H]C([2H])(OC(=O)N[C@@H](CC(C)C)C(=O)N[C@@H](C[C@@H]1CCNC1=O)C(O)S(=O)(=O)[O-])C(C)(C)Sc1ccccc1.[Na+]` (stereo not given in full), the IC50 turned out to be 40 nM in series [1] and 310 nM in series [2]. The EC50 in the series with SARS-CoV-2 stood at 12 nM. The selectivity ratio in series [4] is 3330. Further, the CC50 at 72 h in series [3] was over 50000 nM.
For `[2H]C([2H])(OC(=O)N[C@@H](CC(C)C)C(=O)N[C@@H](C[C@@H]1CCNC1=O)C(O)S(=O)(=O)[O-])C(C)(C)Oc1ccc(Cl)cc1.[Na+]` (stereo not given in full), in that order: 20 nM, 170 nM, 12 nM, 3330 and over 50000 nM.
In the case of `CC(C)C[C@H](NC(=O)OCC(C)(C)Sc1nc2ccccc2[nH]1)C(=O)N[C@@H](C[C@@H]1CCNC1=O)C(O)S(=O)(=O)O` (stereo not given in full), half-maximal inhibition in series [1] (IC50) was put at 210 nM. In series [3], the CC50 at 72 h was over 50000 nM.
As for `[2H]C([2H])(OC(=O)N[C@@H](CC(C)C)C(=O)N[C@H](C=O)C[C@@H]1CCNC1=O)C(C)(C)Oc1cccc(Cl)c1`, the IC50 in series [1] is 40 nM; in series [2] it was 300 nM. Also, in series [3], the CC50 at 72 h was over 50000 nM.
In turn, `CC(C)C[C@H](NC(=O)OCC(C)(C)Sc1ccccc1)C(=O)N[C@@H](C[C@@H]1CCNC1=O)C(O)S(=O)(=O)O` (stereo not given in full) gave an IC50 in series [2] of 90 nM. Moreover, the EC50 in the series on SARS-CoV-2 came to 10 nM. Also, the selectivity ratio in series [4] was 3330. Besides, in series [3], the half-maximal cytotoxic concentration (CC50) at 72 h was over 50000 nM.
On to `CC(C)C[C@H](NC(=O)OCC(C)(C)Sc1ccccc1)C(=O)N[C@@H](C[C@@H]1CCNC1=O)C(O)(C(=O)NC1CC1)S(=O)(=O)O` (stereo not given in full), for which the IC50 in series [1] came to 180 nM; in series [2], 450 nM. For the same molecule, the EC50 in the series on SARS-CoV-2 was 70 nM. Moreover, in series [3], the CC50 at 72 h was over 50000 nM.
As for `CC(C)C[C@H](NC(=O)OCCSc1ccccc1)C(=O)N[C@H](C=O)C[C@@H]1CCNC1=O`, the results for the IC50 in series [1] and in series [2] were 140 nM and 320 nM, respectively. Moreover, the CC50 at 72 h in series [3] was over 50000 nM.
With `CC(C)C[C@H](NC(=O)OCC(C)(C)Sc1ccc(F)cc1)C(=O)N[C@H](C=O)C[C@@H]1CCNC1=O`, the concentration for half-maximal inhibition (IC50) in series [1] was 190 nM; in series [2] it was 170 nM. The 50% cytotoxic concentration (CC50) at 72 h in series [3] is over 50000 nM.
For `CC(C)C[C@H](NC(=O)OCc1ccccc1)C(=O)N[C@@H](C[C@@H]1CCNC1=O)C(O)S(=O)(=O)O` (stereo not given in full), the EC50 in the series on SARS-CoV-2 is 27 nM.
Consider `CC(C)C[C@H](NC(=O)OCC(C)(C)[S+]([O-])c1ccccc1)C(=O)N[C@H](C=O)C[C@@H]1CCNC1=O` (mixture of isomers), for which the IC50 in series [1] worked out at 190 nM; in series [2], 330 nM. Further, the CC50 at 72 h in series [3] is over 50000 nM.
For the molecule `[2H]C([2H])(OC(=O)N[C@@H](CC(C)C)C(=O)N[C@@H](C[C@@H]1CCNC1=O)C(O)S(=O)(=O)[O-])C(C)(C)Oc1cccc(Cl)c1.[Na+]` (stereo not given in full), the IC50 was 70 nM in series [1] and 280 nM in series [2]. The CC50 at 72 h in series [3] is over 50000 nM.
The like results for `CC(C)C[C@H](NC(=O)OCC(C)(C)Oc1ccc(Cl)cc1)C(=O)N[C@@H](C[C@@H]1CCNC1=O)C(O)S(=O)(=O)O` (stereo not given in full) were, in that order, 110 nM, 340 nM and over 50000 nM.

Source of the values: ChEMBL document CHEMBL5325428 (Eur J Med Chem, 2023).
